Data taken from the EternaBench riboswitch data.

Test system: MS2 coat protein
Assay: apparent Kd, MS2 coat protein; higher = weaker binding; RNA-MaP array; FMN 200 µM where present
In short: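 Stalled E. coli RNA polymerase transcribed the designs on Illumina sequencing-chip clusters. SNAP-549-labelled MS2 coat protein was titrated from 0.7 or 1.5 nM, doubling to 3 µM, without and then with constant ligand, in 100 mM Tris-HCl pH 7.5, 80 mM KCl, 4 mM MgCl2, BSA, DTT, yeast tRNA and Tween-20. Per-cluster binding curves were fitted to green signal normalised to red-channel RNA signal and control-cluster median Fmax. The apparent Kd is the median of the filtered fits.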

[1] = designed as: OFF switch for flavin mononucleotide, no ligand
[2] = ligand present: flavin mononucleotide, designed as: OFF switch for flavin mononucleotide
[3] = designed as: ON switch for flavin mononucleotide, no ligand
[4] = ligand present: flavin mononucleotide, designed as: ON switch for flavin mononucleotide

Sequence	apparent Kd [1] [µM]	apparent Kd [2] [µM]	apparent Kd [3] [µM]	apparent Kd [4] [µM]
AAUCGCAGUGCAGGAUAUCCAAGGUUUGGCGAAGGAGAAGGGCAUGCGACAUGAGGAUCACCCAUGUAAAGUAUGGCGUCCUCU	0.231	0.117		
CCCGGGCCUGUGAGGAUAUCGGGCCCGAAAGGGUUUGAGAAGGCACAUGAGGAUCACCCAUGUAAGGGUUUGGG	0.0338	0.0247		
AAACUCAUGCAGAAGGGACAAACGGGUGGGAUCUGCAUGUGCACAUGAGGAUCACCCAUGUGGUGUCAGGAUAUGCUGGGCACG	0.102	0.0752		
GUGUACGCAGGAUAUACAUGAGGAUCACCCAUGUGAAUAAGAUAGAAUAAGAUAAAGUGUAGAAGGGCGAGUGU	0.0352	0.0349		
GAGUGGAAGGCCGCUACAUGAGGAUCACCCAUGUGCUAAGCACAGGAUAUCGCGCUAGCCCGGCGCGAGAAGGGUGACGGCCUU			0.577	0.277
GUCAGCCCGUGAGGAUAUACAACACUGCUUCGGCAGUGUAUUAAGAUCACAUGAGGAUCACCCAUGUAGAAGGCACGAGCUGAU	0.0131	0.266		
AGUUUACAUGAGGAUCACCCAUGUGAGGAUAUGGUUUCGCUGGCCGUAGCCAGUGGAACCAGAAGGCGCGUGAU	0.0876	0.164		
UGAUAACAUGUAGGAUAUGCAGCAUUGACCACUGCAGAAGGACAUGAGGAUCACCCAUGUACCCAUACUAUGGGAUCACGCAAU	0.0459	0.195		
AAUUGACACGUAGGAUAUCGCUCUAAUUUAACACGAGAAGGACGUACAUGAGGAUCACCCAUGUUAAAUGGUGUAGAUUAGUUG	0.0309	0.088		
CAAUAUAACACAGGAUAUGUCUCGUUUACAUGAGGAUCACCCAUGUCCGAAACAGAAGGGUGACCCGAUAUAGGACGUUGGGUG			0.0563	0.018
GCACGACAUGUAGGAUAUCGAGCGCCGGGCGCUCGAGAAGGACAUGAGGAUCACCCAUGUAUUCUGAGUGACCGAGGUCGAUGC	0.0312	0.18		
CCAUAUAACUGAGGAUAUGAUCACCACUAACAUUCAGAAGGCAGACAUGAGGAUCACCCAUGUGAUUUCUCAAUAUUAUACAUC	0.572	0.363		
GGUGCGUUUGUGAGGAUAUGCUGGUCCUUGGGUCAGCAGAAGGCACAUGAGGAUCACCCAUGUGGUGUCGUACC	0.358	0.0429		
GACCUAUAGGUAGGAUAUCAUUGCGAUUAGCUAUGAGAAGGACCACAUGAGGAUCACCCAUGUCCUCUAAUUAGCCAUUUGGUC	0.38	1.04		
AUAGGGACCUCGCAAUGUUUACAUGAGGAUCACCCAUGUAAGAGAAGGGUCCAGUCAUCUCCUGGAUAGGAUAUCUUACCGUUA	0.00521	0.00644		
CGCACUGAUAGAGGAUAUGUUUUACAUGAGGAUCACCCAUGUGUACAAGGAUCAAUAUAUUAGUAACAGAAGGCUAUUAGUGCG	0.0247	0.0215		
CCAGCGAGUGUGAGGAUAUGCUGGUCCUUGGAUCAGCAGAAGGCACAUGAGGAUCACCCAUGUGAGGACGUUGG	0.0282	0.248		
UUUUUUGUAGUGAGGAUAUCGUUGUGGAUGUGGAUCGAGAAGGCACAUGAGGAUCACCCAUGUUAGUUGUGGUU	0.155	0.216		
UAGUGAUUGCAAGGAUAUGCUUGUGUUUUAUUUUUUUUAAUAUCUAACAUGAGGAUCACCCAUGUGCAGAAGGUGCUUGAUUUG			0.0478	0.0488
CAGCGAUAGCUAAAGUAUCUAUCAGAGGAUAUUUAUGAAACAUGAGGAUCACCCAUGUGACACUGGGAGAAGGCUGAUAGAUAG			0.0101	0.00525
AAUCUGUGAGGAUAUGGUGAGUAGUGCCUGAGCGCUGCUCACCAGAAGGCACAUGAGGAUCACCCAUGUAUGAA	0.0312	0.0996		
CGAUAGGACAGAGGAUAUACACAUGAGGAUCACCCAUGUAAUUACAACUCAUGAGGAUCACCCAUGUAGAAGGCUGUCCUAUCG	0.397	0.43		
ACGGCUUAGUCAGGAUAUACAAGAUUGUGAGACUACAUGAGGAUCACCCAUGUAGAAGGGACUAAUCGUCUGAACAUUGCUUUC	0.00758	0.0221		
